Screening data as filed in PubChem.
T cruzi inh: blocks replication of Trypanosoma cruzi. inhibition, % (concentration not given with the values). T. cruzi beta-gal in NIH3T3, luminescence, 90 h. hit rate 1.4% among 300,000;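 active = mean inhibition across valid replicates above about 55%, limit read from the data; inconclusive = mean below that limit but half or more replicates reach it; inactive = mean below it, under half of replicates reach it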;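 also: signal also drops with host cell toxicity which is not excluded here; 0% = plate median of DMSO wells and 100% = zero luminescence signal; higher percent means less beta-gal luminescence so fewer parasites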
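assay system = mouse NIH/3T3 fibroblasts infected with β-gal-expressing T. cruzi Tulahuen C4 | input = 5,000 NIH/3T3 host cells per well | buffer or medium = DMEM plus 2% FBS | timing = 3 h host attachment, then at least 90 h co-culture | measured by = GalScreen luminescence, 60 min | evaluation = luminescence reflecting intracellular parasite burden, expressed as percent inhibition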
NALP1 inh: inhibitors of NALP1 inflammasome in yeast. S. cerevisiae NALP1/ASC/caspase-1 growth, X-gal OD620, 72 h. inhibition, % at 10 µM. hit rate 0.61% among 280,000. AID 2071; in the data active = inhibition mostly above about 24%, no sharp cut-off; inactive = mostly below about 32%
PolyA inh: inhibitors of polyadenylation in S. cerevisiae | AID 1875 | hit rate 0.02% among 300,000 | S. cerevisiae SKY197-pL101 polyadenylation reporter, beta-gal luminescence; efflux-impaired pdr1/pdr3 knockout yeast; score 100 = 6 SD above DMSO | activity score, % at 12 µM;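 active = lowest replicate activity score at least 50, where 100 means six control SD above control mean; inconclusive = lowest score under 50 but half or more replicates reach 50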;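 also: yeast exposed to compound for 9 h at 30 °C; higher score means more reporter readthrough which indicates perturbed polyadenylation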
NLRP3 yeast inh: blocks the NALP3 inflammasome reconstituted in yeast; Yeast reconstituted NLRP3/ASC/caspase-1, beta-gal luminescence, 24 h; inhibition, % at 10 µM; hit rate 0.39% among 330,000; AID 2825;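 active = inhibition of 50% or more; inactive = inhibition below 50%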;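 also: plate controls were induced DMSO wells for no effect and uninduced yeast grown without galactose for full effect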
Calb FLC: affects C. albicans growth with fluconazole | C. albicans CaCi-2 + fluconazole, Alamar Blue growth, 48 h | growth inhibition, % (no concentration beside the values) | hit rate 0.57% among 300,000 | AID 1979;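 active = growth inhibition above about 58% in most replicates, limit read from the data, passing the limit was not always enough; inconclusive = exactly half the replicates above a set limit; inactive = most replicates below a set limit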;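 also: all wells also contain fluconazole at 8 µg/ml as a sub-toxic cotreatment; 0% = median of DMSO wells and 100% = median of geldanamycin control wells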
Lmaj promast: reduces viability of Leishmania major promastigotes; resazurin fluorescence viability; inhibition, % at 10 µM; hit rate 9% among 200,000; AID 1063; in the data active = inhibition above about 50%;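 also: promastigotes grown with compound for 44 hours at 28 °C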
Active calls of the source: *; ? = inconclusive; . = no result given; ! = a repeat was not active. The entries come from a sample that favours hits as a whole.

SMILES | T cruzi inh | NALP1 inh | PolyA inh | NLRP3 yeast inh | Calb FLC | Lmaj promast
Cc1ccc(OCC(=O)N2CCN(c3nnc(-c4ccccc4)c4ccccc34)CC2)cc1 | 70* | 9 | 13 | -8 | -1 | 89*
Cc1nc(C(=O)Nc2ccc(Cl)cc2)sc1C1(C)CC(c2cccc([N+](=O)[O-])c2)=NO1 (stereo not given) | 66* | . | 7 | 6 | -8 | .
C[C@H](CO)N1C[C@H](C)[C@H](CN(C)S(=O)(=O)c2ccccc2)Oc2c(NS(C)(=O)=O)cccc2C1=O | . | . | . | 5 | . | .
O=C(CCNc1ccc(Cc2ccncc2)cc1)c1ccc([N+](=O)[O-])cc1 | 52 | 3 | -17 | 12 | -24 | 101*
O=C(C1CC1)N1CCc2cc(Br)cc(S(=O)(=O)NCCCN3CCCC3)c21 | 0 | 29 | -12 | 14 | -31 | 99*
COc1ccc(/C=C/C(=O)NC2=NCCS2)cc1OC | -8 | 4 | -8 | -5 | 12 | 5
COc1ccc(C(=O)OCc2c(F)cccc2Cl)cc1S(=O)(=O)N1CCOCC1 | . | . | . | 9 | . | .
O=C(Nc1nc2c(F)cc(F)cc2s1)C1CC1 | 58* | -7 | 7 | 26 | 1 | .
CNC(=S)N(Cc1cccs1)Cc1cc2ccc(OC)cc2[nH]c1=O | 22 | 18 | 16 | 17 | -6 | 70*
CC(=O)c1c(CSc2ccccc2)oc2ccc(O)c(CN(C)C)c12 | 5 | 14 | 15 | 9 | -8 | .
O=C1C2C3C=CC(C3)C2C(=O)N1CCCCCCN1C(=O)C2C3C=CC(C3)C2C1=O (stereo not given) | . | 20 | . | 4 | 1 | 10
CN(C)CCCNc1ncc(C(F)(F)F)cc1Cl | 63* | -11 | -1 | 15 | -1 | 2
Cc1ccc(O)c(CNc2ccccn2)c1 | 4 | 14 | 12 | 44 | -5 | 5
COc1ccc(-c2nc(=S)c3c([nH]2)Oc2ccc(C)cc2C3)cc1O | 11 | 13 | 6 | -5 | 6 | 97*
COc1ccccc1Nc1ncnc2ccc(C)cc12 | 18 | 2 | -12 | 13 | 16 | 71*
CCc1cc2c(=O)[nH]c(-c3ccccn3)nc2s1 | 60* | 14 | -12 | 41 | 20 | 99*
Cc1onc(-c2c(F)cccc2Cl)c1C(=O)Nc1cccc(Cn2cccn2)c1 | 8 | -3 | -1 | 3 | 0 | 63*
CCOC(=O)c1cnn(-c2ccccc2)c1N | -37 | 26 | 3 | 24 | -12 | -5
CCCCNC(=O)CCC(=O)N1CCN(C(c2ccccc2)c2ccccc2)CC1 | 3 | 0 | 3 | 12 | 5 | .
Fc1ccc(SCCc2ccncc2)cc1 | 68*! | 11 | -10 | -1 | -6 | 3
C=CC[C@H](CC(=O)N(CCO)Cc1ccccc1)C(=O)NCCOC(=O)[C@H](CC=C)CC(=O)OC(C)(C)C | . | . | . | -13 | . | .
O=C(NCCc1nc2ccccc2[nH]1)c1cccc(Br)c1 | 56* | -4 | ? | 10 | 18 | 3
O=C(c1ccc(CNS(=O)(=O)c2ccc(Br)cc2)cc1)N1CCCC1 | -2 | 17 | -17 | 7 | 3 | 1
COc1ccc(C(CNc2ccc(S(=O)(=O)N3CCCC3)cc2[N+](=O)[O-])N2CCCC2)cc1 (stereo not given) | 59* | 23 | -4 | 14 | 1 | 30
O=C(CSc1nc(-c2cccs2)cc(C(F)(F)F)n1)NCCCn1ccnc1 | 5 | 18 | 13 | 15 | -13 | -1
SMILES | T cruzi inh | NALP1 inh | PolyA inh | NLRP3 yeast inh | Calb FLC | Lmaj promast
CCN(CC)CCOc1ccccc1C(C)=O | -5 | 6 | 12 | 6 | 8 | -3
CCN(C(=O)CSc1nnc(-c2ccc(Cl)cc2)n1C)C1CCS(=O)(=O)C1 (stereo not given) | -4 | 13 | 3 | 3 | -5 | -4
O=C(CSc1nc2ccccc2o1)N1c2ccccc2Sc2ccccc21 | 28 | 13 | -27 | 3 | 6 | 82*
Clc1ccc(-c2nnnn2-c2ccc(Cl)cc2)cc1 | 3 | . | -18 | -8 | 5 | .
COC(C#CCCN(C)C)(c1ccccc1)c1ccccc1 | 6 | 9 | 1 | 14 | 8 | 100*
CCOC(=O)Cn1nnnc1C(CC)N(Cc1cccs1)Cc1cc2cc(C)ccc2[nH]c1=O (stereo not given) | 15 | 7 | 0 | 13 | 8 | 95*
O=C(CCl)N(c1ccccc1)c1ccccc1 | -8 | -8 | -10 | . | 58 | 77*
CCOc1ccc(N(CC(=O)N2CCCCC2)S(=O)(=O)c2ccc(Cl)cc2)cc1 | 17 | 0 | 0 | 12 | -4 | .
Cc1ccc(OCC(=O)OCC(=O)Nc2ccc3c(c2)OCO3)cc1C | . | . | . | 16 | . | .
CCOC(=O)[C@H]1[C@H]2COc3ccc(Cl)cc3[C@@H]2N2C(=O)CN(Cc3ccc(Cl)cc3)C(=O)[C@@]12C | . | . | . | -10 | . | .
CC(C)NCC(O)COC1C2CC3CC(C2)CC1C3 (stereo not given) | 62* | -3 | 6 | 9 | -37 | 3
CC1CC(C)(C)NC(=S)N1CCCC(=O)Nc1ccc(Br)cc1 (stereo not given) | -7 | 11 | 8 | -10 | 3 | 6
Cc1ccc(C(=O)NC(=S)Nc2ccc(S(=O)(=O)N(C)c3ccccc3)cc2)cc1 | . | 9 | -1 | 1 | -2 | -2
c1ccc2c(c1)[nH]c1c(N3CCOCC3)ncnc12 | -24 | 32 | -4 | 11 | 7 | 15
CCOc1ccc(/C=C/C2=Cc3c(sc(NC(=O)CSc4n[nH]c(N)n4)c3C#N)C(C)(C)C2)cc1 | 21 | 4 | 24 | 8 | 24 | 100*
Cc1[nH]n(-c2ccccc2)c(=O)c1N=Nc1cccc([N+](=O)[O-])c1 | 61* | 17 | -4 | -2 | 0 | .
CNC(CC(C)C)C(=O)NC1C(=O)NC(CC(N)=O)C(=O)NC2C(=O)NC3C(=O)NC(C(=O)NC(C(=O)O)c4cc(O)cc(O)c4-c4cc3ccc4O)C(O)c3ccc(c(Cl)c3)Oc3cc2cc(c3OC2OC(CO)C(O)C(O)C2OC2CC(C)(N)C(O)C(C)O2)Oc2ccc(cc2Cl)C1O (stereo not given) | 11 | . | 4 | . | -1 | .
Cc1cc(C)c(C#N)c(SCc2nnc(-c3ccccc3[N+](=O)[O-])o2)n1 | 69* | 8 | -30 | 26 | 52 | 1
C=CCNC(=O)c1oc2ccc(S(=O)(=O)N(CC)CC)cc2c1C | 0 | -5 | -10 | 6 | -36 | 98*
CCOC(=O)c1c(C)[nH]c(C(=O)COC(=O)/C=C/c2ccc(O)c(OC)c2)c1C | 2 | 26 | -6 | 14 | 41 | 99*
Cc1nn(Cc2cccc(Oc3ccccc3)c2)c(C)c1NC(=O)NC12CC3CC(CC(C3)C1)C2 | 57* | 27 | 0 | 2 | -5 | 13
COc1ccc(C(=O)C2CCCN(C(=O)c3ccc4cc[nH]c4c3)C2)c(C)c1 (stereo not given) | 9 | 0 | 8 | 10 | -6 | 0
CSc1ccc(S(=O)(=O)NCC(=O)OCC(=O)N2CCCC2=O)cc1[N+](=O)[O-] | 1 | . | 26 | 26 | 0 | .
